Measurements as given in ChEMBL document CHEMBL5653631, “A Potent and Selective ULK1 Inhibitor Suppresses Autophagy and Sensitizes Cancer Cells to Nutrient Stress” (iScience, 2018).
Values belong to the compound of their own block, whether it stands above or below them. Calls of active or inactive are those of the source. The calls are words filed in the database; no cut-off is given here.

What was measured:
[1] = molecular target: Serine/threonine-protein kinase 25 (Homo sapiens) (UniProt O00506); assay: Inhibition of human recombinant YSK1 at 500 nM related to control ULK1
[2] = molecular target: LIM domain kinase 1 (Homo sapiens) (UniProt P53667); assay: Inhibition of human recombinant LIMK1 at 500 nM related to control ULK1
Sequence of LIM domain kinase 1 (Homo sapiens) (P53667 whole entry, looked up, the tested form may be a part): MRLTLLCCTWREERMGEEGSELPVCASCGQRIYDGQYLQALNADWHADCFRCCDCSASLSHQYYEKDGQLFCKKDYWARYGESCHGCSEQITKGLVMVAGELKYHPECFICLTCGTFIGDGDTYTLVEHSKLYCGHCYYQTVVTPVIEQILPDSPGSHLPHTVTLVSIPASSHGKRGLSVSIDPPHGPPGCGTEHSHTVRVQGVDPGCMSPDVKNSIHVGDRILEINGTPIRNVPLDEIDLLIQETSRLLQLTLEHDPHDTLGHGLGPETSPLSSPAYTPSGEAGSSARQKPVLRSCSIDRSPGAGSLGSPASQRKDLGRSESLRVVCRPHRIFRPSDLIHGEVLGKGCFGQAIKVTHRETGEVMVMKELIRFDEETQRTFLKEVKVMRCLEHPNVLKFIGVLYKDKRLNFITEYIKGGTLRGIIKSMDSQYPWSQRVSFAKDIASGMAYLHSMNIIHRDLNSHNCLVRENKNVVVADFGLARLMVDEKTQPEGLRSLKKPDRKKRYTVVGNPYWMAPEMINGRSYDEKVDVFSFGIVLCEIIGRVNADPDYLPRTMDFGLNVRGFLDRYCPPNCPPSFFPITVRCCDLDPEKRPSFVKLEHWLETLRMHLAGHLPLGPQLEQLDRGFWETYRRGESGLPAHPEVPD

[3] = molecular target: Serine/threonine-protein kinase PLK2 (Homo sapiens) (UniProt Q9NYY3); assay: Inhibition of human recombinant PLK2 at 500 nM in presence of ATP by radiometric assay relative to control
[4] = molecular target: T1, Serine/threonine-protein kinase DCLK3 (Homo sapiens) (UniProt Q9C098); assay: Inhibition of human recombinant DCAMKL3 at 500 nM in presence of ATP by radiometric assay relative to control
T1 sequence (whole entry): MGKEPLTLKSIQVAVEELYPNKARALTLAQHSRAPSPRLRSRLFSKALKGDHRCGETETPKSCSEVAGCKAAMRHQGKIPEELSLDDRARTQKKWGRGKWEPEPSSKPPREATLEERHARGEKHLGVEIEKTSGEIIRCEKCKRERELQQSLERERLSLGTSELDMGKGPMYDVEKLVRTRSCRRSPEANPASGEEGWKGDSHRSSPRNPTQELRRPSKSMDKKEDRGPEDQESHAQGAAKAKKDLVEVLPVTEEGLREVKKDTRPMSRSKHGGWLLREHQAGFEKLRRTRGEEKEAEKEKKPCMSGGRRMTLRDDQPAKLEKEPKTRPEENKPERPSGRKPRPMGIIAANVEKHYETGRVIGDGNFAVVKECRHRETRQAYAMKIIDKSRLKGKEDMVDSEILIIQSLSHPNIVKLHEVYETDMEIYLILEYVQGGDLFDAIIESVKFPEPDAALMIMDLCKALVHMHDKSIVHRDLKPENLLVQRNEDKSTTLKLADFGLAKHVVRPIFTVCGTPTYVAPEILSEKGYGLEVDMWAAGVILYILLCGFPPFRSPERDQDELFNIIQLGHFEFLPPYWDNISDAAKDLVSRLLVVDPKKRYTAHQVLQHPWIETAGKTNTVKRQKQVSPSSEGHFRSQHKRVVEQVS

[5] = molecular target: Calcium/calmodulin-dependent protein kinase type II subunit beta (Homo sapiens) (UniProt Q13554); assay: Inhibition of human recombinant CaMK2b at 15 nM in presence of ATP by radiometric assay relative to control
Sequence of Calcium/calmodulin-dependent protein kinase type II subunit beta (Homo sapiens) (Q13554 whole entry): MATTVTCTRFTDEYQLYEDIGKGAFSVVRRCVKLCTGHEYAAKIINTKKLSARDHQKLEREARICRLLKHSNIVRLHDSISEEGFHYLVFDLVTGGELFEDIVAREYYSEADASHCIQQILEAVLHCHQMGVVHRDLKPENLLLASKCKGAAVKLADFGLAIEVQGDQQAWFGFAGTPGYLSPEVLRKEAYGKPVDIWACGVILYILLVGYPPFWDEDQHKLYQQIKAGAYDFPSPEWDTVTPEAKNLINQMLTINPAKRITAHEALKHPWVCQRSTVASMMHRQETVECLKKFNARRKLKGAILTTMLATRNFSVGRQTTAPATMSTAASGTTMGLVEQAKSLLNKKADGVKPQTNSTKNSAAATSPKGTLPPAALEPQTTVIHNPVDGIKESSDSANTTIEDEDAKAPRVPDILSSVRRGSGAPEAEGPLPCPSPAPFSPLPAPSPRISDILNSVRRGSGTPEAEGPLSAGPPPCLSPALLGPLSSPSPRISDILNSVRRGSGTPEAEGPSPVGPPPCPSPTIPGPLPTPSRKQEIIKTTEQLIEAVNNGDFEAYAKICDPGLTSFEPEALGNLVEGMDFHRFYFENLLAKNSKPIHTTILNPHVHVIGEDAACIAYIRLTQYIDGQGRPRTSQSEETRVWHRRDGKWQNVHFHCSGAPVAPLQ

[6] = molecular target: Ephrin type-A receptor 5 (Homo sapiens) (UniProt P54756); assay: Inhibition of human recombinant EphA5 at 15 nM in presence of ATP by radiometric assay relative to control
Sequence of Ephrin type-A receptor 5 (Homo sapiens) (P54756 whole entry): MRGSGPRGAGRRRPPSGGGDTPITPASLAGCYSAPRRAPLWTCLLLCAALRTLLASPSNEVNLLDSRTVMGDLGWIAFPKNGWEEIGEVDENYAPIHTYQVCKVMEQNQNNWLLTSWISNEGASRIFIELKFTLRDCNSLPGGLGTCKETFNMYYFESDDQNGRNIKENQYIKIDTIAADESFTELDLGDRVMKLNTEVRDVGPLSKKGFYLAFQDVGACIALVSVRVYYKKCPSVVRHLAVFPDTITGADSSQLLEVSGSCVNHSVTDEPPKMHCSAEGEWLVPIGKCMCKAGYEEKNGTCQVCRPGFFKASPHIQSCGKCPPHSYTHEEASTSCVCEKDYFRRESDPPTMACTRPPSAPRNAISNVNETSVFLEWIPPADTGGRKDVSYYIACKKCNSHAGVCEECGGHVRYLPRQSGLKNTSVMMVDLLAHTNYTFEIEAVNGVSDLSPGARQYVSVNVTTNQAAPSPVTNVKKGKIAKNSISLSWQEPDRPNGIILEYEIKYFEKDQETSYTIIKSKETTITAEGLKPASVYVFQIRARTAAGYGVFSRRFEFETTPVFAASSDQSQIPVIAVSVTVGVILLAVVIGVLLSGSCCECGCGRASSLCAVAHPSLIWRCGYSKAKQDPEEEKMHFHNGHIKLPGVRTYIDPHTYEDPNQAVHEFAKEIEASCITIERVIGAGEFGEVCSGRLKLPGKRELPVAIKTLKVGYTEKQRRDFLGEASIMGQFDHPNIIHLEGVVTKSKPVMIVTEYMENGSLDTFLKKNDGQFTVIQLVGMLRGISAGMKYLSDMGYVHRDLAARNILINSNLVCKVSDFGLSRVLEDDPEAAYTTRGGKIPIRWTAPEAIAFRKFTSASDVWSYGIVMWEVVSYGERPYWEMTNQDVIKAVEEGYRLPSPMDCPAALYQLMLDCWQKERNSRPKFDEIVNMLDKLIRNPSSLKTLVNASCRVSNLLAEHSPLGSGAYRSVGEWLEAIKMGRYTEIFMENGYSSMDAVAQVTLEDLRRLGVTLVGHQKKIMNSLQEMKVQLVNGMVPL

[7] = molecular target: T2, Testis-specific serine/threonine-protein kinase 3 (Homo sapiens) (UniProt Q96PN8); assay: Inhibition of human recombinant TSSK3 at 15 nM in presence of ATP by radiometric assay relative to control
T2 sequence (whole entry): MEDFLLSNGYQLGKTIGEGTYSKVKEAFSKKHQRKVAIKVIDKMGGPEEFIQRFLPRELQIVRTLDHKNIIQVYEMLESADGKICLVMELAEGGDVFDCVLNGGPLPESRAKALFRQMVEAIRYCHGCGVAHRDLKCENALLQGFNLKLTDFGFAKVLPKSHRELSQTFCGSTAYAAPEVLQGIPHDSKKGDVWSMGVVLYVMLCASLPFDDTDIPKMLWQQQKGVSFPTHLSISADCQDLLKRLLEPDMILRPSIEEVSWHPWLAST

[8] = molecular target: Dual specificity protein kinase CLK2 (Homo sapiens) (UniProt P49760); assay: Inhibition of human recombinant CLK2 at 15 nM related to control ULK1
Sequence of Dual specificity protein kinase CLK2 (Homo sapiens) (P49760 whole entry, looked up): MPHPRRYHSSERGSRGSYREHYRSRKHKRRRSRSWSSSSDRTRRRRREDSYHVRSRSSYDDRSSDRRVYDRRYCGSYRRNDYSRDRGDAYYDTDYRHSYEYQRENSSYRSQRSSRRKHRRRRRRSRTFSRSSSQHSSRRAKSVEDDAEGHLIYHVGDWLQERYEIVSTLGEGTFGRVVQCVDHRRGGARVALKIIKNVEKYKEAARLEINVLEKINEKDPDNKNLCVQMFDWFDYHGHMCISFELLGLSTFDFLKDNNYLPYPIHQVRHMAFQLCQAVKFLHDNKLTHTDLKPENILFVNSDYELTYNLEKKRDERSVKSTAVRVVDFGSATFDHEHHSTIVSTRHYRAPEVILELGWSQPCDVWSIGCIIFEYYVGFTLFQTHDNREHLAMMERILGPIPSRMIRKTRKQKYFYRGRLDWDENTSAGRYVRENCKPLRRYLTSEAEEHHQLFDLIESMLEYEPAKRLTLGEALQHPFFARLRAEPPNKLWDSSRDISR

[9] = molecular target: T3, Ephrin type-A receptor 8 (Homo sapiens) (UniProt P29322); assay: Inhibition of human recombinant EphA8 at 15 nM related to control ULK1
T3 sequence (whole entry): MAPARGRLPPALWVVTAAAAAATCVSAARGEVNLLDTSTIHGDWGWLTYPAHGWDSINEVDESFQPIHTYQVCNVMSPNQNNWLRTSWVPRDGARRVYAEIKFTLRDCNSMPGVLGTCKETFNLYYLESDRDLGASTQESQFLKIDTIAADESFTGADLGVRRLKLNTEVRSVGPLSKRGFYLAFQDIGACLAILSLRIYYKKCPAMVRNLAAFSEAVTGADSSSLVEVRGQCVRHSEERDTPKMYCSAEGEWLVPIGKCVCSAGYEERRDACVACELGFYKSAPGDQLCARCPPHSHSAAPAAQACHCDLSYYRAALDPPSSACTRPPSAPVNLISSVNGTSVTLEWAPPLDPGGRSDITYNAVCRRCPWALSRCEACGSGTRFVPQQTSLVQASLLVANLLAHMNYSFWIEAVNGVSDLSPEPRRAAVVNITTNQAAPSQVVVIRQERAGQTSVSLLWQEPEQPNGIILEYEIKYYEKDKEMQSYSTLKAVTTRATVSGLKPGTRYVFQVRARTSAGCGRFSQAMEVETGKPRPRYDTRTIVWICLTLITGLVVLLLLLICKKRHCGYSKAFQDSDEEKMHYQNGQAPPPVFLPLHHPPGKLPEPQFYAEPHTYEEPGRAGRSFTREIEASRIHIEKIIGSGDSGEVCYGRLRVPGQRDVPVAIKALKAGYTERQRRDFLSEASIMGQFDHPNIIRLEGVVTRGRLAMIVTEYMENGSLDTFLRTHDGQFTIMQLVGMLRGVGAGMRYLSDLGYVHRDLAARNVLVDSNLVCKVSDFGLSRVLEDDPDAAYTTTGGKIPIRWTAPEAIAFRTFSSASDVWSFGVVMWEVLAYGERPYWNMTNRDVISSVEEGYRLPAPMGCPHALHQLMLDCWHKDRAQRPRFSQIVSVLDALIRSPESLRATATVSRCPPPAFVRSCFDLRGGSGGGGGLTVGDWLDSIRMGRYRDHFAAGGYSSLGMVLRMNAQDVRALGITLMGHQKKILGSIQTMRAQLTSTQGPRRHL

[10] = molecular target: Ribosomal protein S6 kinase alpha-5 (Homo sapiens) (UniProt O75582); assay: Inhibition of human recombinant MSK1 at 40 nM in presence of ATP by radiometric assay relative to control
Sequence of Ribosomal protein S6 kinase alpha-5 (Homo sapiens) (O75582 whole entry, looked up): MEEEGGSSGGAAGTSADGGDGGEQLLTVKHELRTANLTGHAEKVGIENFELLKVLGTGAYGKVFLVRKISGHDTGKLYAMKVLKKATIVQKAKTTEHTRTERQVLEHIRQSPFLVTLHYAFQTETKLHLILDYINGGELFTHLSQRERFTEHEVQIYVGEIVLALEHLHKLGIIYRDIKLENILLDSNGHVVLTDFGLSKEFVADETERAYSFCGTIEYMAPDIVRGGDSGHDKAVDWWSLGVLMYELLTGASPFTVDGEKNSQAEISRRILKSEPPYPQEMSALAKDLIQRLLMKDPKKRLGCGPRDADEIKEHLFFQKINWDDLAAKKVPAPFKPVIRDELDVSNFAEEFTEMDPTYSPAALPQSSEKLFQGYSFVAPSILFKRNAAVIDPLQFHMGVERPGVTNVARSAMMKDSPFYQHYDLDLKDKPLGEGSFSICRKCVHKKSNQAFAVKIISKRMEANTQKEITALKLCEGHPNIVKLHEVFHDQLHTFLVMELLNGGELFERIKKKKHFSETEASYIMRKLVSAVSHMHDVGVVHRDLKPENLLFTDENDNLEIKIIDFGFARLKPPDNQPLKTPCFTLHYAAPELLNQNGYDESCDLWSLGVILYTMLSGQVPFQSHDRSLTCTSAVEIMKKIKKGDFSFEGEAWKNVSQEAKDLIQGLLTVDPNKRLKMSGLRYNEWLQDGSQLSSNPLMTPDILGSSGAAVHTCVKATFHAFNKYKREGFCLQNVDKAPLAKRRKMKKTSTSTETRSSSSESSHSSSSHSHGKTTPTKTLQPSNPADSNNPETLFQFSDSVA

[11] = molecular target: Leukocyte tyrosine kinase receptor (Homo sapiens) (UniProt P29376); assay: Inhibition of human recombinant LTK at 40 nM related to control ULK1
[12] = molecular target: Serine/threonine-protein kinase SIK3 (Homo sapiens) (UniProt Q9Y2K2); assay: Inhibition of human recombinant QSK at 40 nM related to control ULK1
Sequence of Serine/threonine-protein kinase SIK3 (Homo sapiens) (Q9Y2K2 whole entry, looked up): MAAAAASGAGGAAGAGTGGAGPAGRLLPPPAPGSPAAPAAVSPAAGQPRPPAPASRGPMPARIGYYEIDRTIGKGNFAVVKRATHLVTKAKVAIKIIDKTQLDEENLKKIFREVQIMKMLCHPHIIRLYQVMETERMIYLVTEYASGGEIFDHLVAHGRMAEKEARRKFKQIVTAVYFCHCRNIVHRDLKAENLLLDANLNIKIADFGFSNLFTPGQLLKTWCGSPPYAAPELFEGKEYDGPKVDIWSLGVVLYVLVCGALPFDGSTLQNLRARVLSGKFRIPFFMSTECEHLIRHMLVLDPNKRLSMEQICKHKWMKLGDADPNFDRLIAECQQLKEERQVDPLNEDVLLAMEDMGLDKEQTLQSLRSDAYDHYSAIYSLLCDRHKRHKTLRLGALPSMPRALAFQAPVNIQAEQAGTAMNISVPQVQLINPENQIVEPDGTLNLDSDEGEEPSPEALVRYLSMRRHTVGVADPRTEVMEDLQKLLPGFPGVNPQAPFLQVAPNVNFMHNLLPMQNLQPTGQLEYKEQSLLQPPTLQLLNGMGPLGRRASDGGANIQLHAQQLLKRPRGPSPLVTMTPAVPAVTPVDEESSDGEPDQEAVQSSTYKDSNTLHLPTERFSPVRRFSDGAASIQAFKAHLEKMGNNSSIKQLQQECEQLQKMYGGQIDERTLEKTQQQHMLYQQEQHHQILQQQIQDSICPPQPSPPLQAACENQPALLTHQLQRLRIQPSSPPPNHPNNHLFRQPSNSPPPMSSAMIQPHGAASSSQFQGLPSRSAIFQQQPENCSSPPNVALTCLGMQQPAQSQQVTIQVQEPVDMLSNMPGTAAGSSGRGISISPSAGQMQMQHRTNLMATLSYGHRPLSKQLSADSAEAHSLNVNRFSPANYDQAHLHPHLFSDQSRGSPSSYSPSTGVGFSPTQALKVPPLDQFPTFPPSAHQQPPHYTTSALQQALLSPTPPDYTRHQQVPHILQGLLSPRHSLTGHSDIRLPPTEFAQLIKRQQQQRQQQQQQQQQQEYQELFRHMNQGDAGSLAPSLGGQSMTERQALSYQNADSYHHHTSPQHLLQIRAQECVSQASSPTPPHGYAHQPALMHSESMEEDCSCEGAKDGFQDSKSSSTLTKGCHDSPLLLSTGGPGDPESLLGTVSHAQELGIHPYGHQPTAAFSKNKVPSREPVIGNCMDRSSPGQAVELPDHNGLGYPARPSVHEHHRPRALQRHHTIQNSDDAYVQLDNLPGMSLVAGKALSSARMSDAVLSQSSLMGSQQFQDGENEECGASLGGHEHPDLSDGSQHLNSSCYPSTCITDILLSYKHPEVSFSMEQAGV

[13] = tested on: U2OS; assay: Inhibition of autophagy in human U2OS cells expressing […] assessed as DFCP1-positive puncta formation at 5 uM incubated for 2.5 hrs in presence of […] by Fluorescent microscopy based analysis; format: functional, cell-based
Procedure, shortened: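 U2OS cells stably expressing EGFP-DFCP1 treated 2.5 hr with vehicle or 100 nM AZD8055, with or without 5 μM inhibitor; imaged live by fluorescence microscopy; DFCP1-positive objects per cell counted in 20–25 cells per condition; mean ± SEM, two-tailed unpaired t test.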

fold change (FC) [1]: 0.16
fold change (FC) [2]: 0.03
inhibition [3]: 4%
inhibition [4]: 0%
SMILES: CNC(=O)c1ccccc1Oc1nc(Nc2cc(OC)c(OC)c(OC)c2)ncc1Br

inhibition [5]: 10%
inhibition [6]: 0%
inhibition [7]: 14%
fold change (FC) [8]: 0.33
fold change (FC) [9]: 0
SMILES: CC(C)[C@H](NC(=O)c1cc(-c2cnn3cc(-c4ccc(OCCN5CCCCC5)cc4)cnc23)cs1)C(F)(F)F

inhibition [10]: 0%
fold change (FC) [11]: 0
fold change (FC) [12]: 0.81
SMILES: O=C(N[C@@H](C1CC1)C(F)(F)F)c1cc(-c2cnn3cc(-c4ccc(F)cc4)cnc23)cs1
inhibition [13]: Active
